# Measured values pooled from the literature.
# Lines come from different studies, so protocols differ.
# ABL1 phosphorylated: Tyrosine-protein kinase ABL1, phosphorylated (ABL1, Homo sapiens, UniProt P00519)
# ABL1 F317L phosphorylated: Tyrosine-protein kinase ABL1, phosphorylated (ABL1, Homo sapiens, UniProt P00519, F317L)
# ABL1 M351T: Tyrosine-protein kinase ABL1 (ABL1, Homo sapiens, UniProt P00519, M351T)
# ABL1 M351T phosphorylated: Tyrosine-protein kinase ABL1, phosphorylated (ABL1, Homo sapiens, UniProt P00519, M351T)
# ABL1 non-phosphorylated: Tyrosine-protein kinase ABL1, non-phosphorylated (ABL1, Homo sapiens, UniProt P00519)
# ABL1 Y253F phosphorylated: Tyrosine-protein kinase ABL1, phosphorylated (ABL1, Homo sapiens, UniProt P00519, Y253F)
# ABL1 T315I non-phosphorylated: Tyrosine-protein kinase ABL1, non-phosphorylated (ABL1, Homo sapiens, UniProt P00519, T315I)
# ABL1 T315I phosphorylated: Tyrosine-protein kinase ABL1, phosphorylated (ABL1, Homo sapiens, UniProt P00519, T315I)
Compound,target,read-out,method,concentration,remaining binding
O=C(c1ccc(Nc2ncc(Cl)c(-c3ccc(Cl)s3)n2)cc1)N1CCC(N2CCCC2)CC1,ABL1 phosphorylated,binding,competition with immobilised ligand,1 µM,4.3%
CN(CCCC(F)(F)F)c1nccc(-c2cnn3ncccc23)n1,ABL1 phosphorylated,binding,,1 µM,100%
COc1ncc2cc3ccccc3nc2c1C#N,ABL1 F317L phosphorylated,cell-free assay,competition with immobilised ligand,5 µM,86%
C[C@@H]1CN(c2cc(-c3nn(C)c4ccc(OC5(C)CC5)cc34)ncn2)C[C@H](C)O1,"Tyrosine-protein kinase ABL1, non-phosphorylated (ABL1, Homo sapiens, UniProt P00519, H396P)",cell-free assay,competition with immobilised ligand,1 µM,75%
CC1CCCN1c1nccc(-c2cnn3ncccc23)n1 (centres unmarked),ABL1 M351T,binding,,1 µM,98%
O=C(c1ccc(Nc2nccc(-c3cc4ccccc4s3)n2)cc1)N1CCC(N2CCCC2)CC1,ABL1 F317L phosphorylated,binding,competition with immobilised ligand,1 µM,100%
c1cncc(-c2cccc(Nc3nccc(NC4CCCCC4)n3)c2)c1,ABL1 M351T phosphorylated,binding,competition with immobilised ligand,10 µM,38%
CN(C)c1nccc(-c2cnn3ncccc23)n1,ABL1 non-phosphorylated,binding,competition with immobilised ligand,1 µM,98%
C=CC(=O)N1CCC(C(=O)NCC(=O)N2CCN(c3nc(-c4cnc(N)nc4C(F)F)nc(N4CCOCC4)n3)CC2)CC1,ABL1 Y253F phosphorylated,binding,competition with immobilised ligand,1 µM,90%
N[C@H]1CCN(c2nccc(-c3cnn4ncccc34)n2)C1,ABL1 non-phosphorylated,binding,,1 µM,91%
Cc1cnc(Nc2ccc(C(=O)N3CCC(N4CCCC4)CC3)cc2)nc1-c1cc2ccccc2s1,ABL1 T315I non-phosphorylated,binding,competition with immobilised ligand,1 µM,0.1%
CN(c1nccc(-c2cnn3ncccc23)n1)C1CC1,"Tyrosine-protein kinase ABL1 (ABL1, Homo sapiens, UniProt P00519, Y253F)",binding,,1 µM,100%
Nc1ncc2c(n1)-c1c([nH]c3ccc(C#CC4CC4)cc13)CCCC2,ABL1 T315I phosphorylated,binding,competition with immobilised ligand,1 µM,97%
COc1cccc(CNC(=O)c2nc3scc(COCc4ccc(C(=O)O)cc4)c3c(=O)[nH]2)c1,ABL1 F317L phosphorylated,cell-free assay,competition with immobilised ligand,1 µM,87.2%
O=C(c1ccc(Nc2ncc(Cl)c(-c3cc4ccccc4s3)n2)cc1)N1CCC(N2CCCC2)CC1,"Tyrosine-protein kinase ABL1, phosphorylated (ABL1, Homo sapiens, UniProt P00519, E255K)",binding,competition with immobilised ligand,1 µM,13%
N#CC1(c2ccccn2)CCN(Cc2cc(C(=O)N3CCCC3)c(=O)n3ccccc23)CC1,"Tyrosine-protein kinase ABL1, phosphorylated (ABL1, Homo sapiens, UniProt P00519, Q252H)",cell-free assay,competition with immobilised ligand,1 µM,90%
O=C(NCCCN1CCOCC1)c1ccc(Nc2ncc(Cl)c(-c3ccc(Cl)s3)n2)cc1,ABL1 Y253F phosphorylated,binding,competition with immobilised ligand,1 µM,38%
CCN1CCN(Cc2ccc(C(=O)Nc3ccc(C)c(Oc4ccc5c(c4)CC(=O)N5)c3)cc2C(F)(F)F)CC1,ABL1 M351T phosphorylated,binding,competition with immobilised ligand,1 µM,55%
Cc1nc(Cc2cccc(C(F)(F)F)c2)sc1-c1ccc(C(N)=O)nc1,"Tyrosine-protein kinase ABL1, non-phosphorylated (ABL1, Homo sapiens, UniProt P00519, Q252H)",cell-free assay,competition with immobilised ligand,1 µM,87%
COc1cnc(Nc2cccc(S(N)(=O)=O)c2)nc1N1CCN(c2ccccc2)CC1,ABL1 phosphorylated,binding,competition with immobilised ligand,1 µM,79%
C[C@@H](c1ccc(-n2cnc3c(N)ncnc32)cc1)N1CCc2nn(C)c(Cc3ccccc3)c2C1=O,ABL1 T315I phosphorylated,binding,competition with immobilised ligand,0.1 µM,78%
O=C(NCC1CCOCC1)c1n[nH]cc1NC(=O)c1c(F)cccc1F,ABL1 M351T phosphorylated,binding,competition with immobilised ligand,1 µM,91%
O=C(NCCCN1CCOCC1)c1ccc(Nc2nccc(-c3cc4ccccc4s3)n2)cc1,ABL1 T315I non-phosphorylated,binding,competition with immobilised ligand,1 µM,19%
C[C@H]1CCN(c2nccc(-c3cnn4ncccc34)n2)C1,ABL1 M351T,binding,,1 µM,75%
CC(=O)N1CCC(c2ccc(C(=O)NC3=NCCN3)cc2C(F)(F)F)CC1,ABL1 F317L phosphorylated,cell-free assay,competition with immobilised ligand,1 µM,95%
CNC(=O)[C@@H]1CC[C@@H](n2c(-c3ccc4cnccc4c3)nc3ccc(C(=O)NCc4cccc(C(N)=O)c4)cc32)C1,ABL1 F317L phosphorylated,binding,competition with immobilised ligand,1 µM,95%
CSc1cccnc1N1CCN(Cc2nc3ccccc3[nH]2)CC1,"Tyrosine-protein kinase ABL1, non-phosphorylated (ABL1, Homo sapiens, UniProt P00519, F317L)",cell-free assay,competition with immobilised ligand,1 µM,100%
COc1ccnn2ncc(-c3ccnc(N(C)C)n3)c12,"Tyrosine-protein kinase ABL1 (ABL1, Homo sapiens, UniProt P00519, F317I)",binding,,1 µM,82%
CNCc1ccccc1-c1csc([C@@H](C)Nc2nc(C)nc3cc(OC)c(OC)cc23)c1,"Tyrosine-protein kinase ABL1, non-phosphorylated (ABL1, Homo sapiens, UniProt P00519, F317I)",binding,competition with immobilised ligand,1 µM,100%
COc1cnc(Nc2cccc(S(N)(=O)=O)c2)nc1N1CCN(c2ccccc2)C(=O)C1,ABL1 T315I phosphorylated,binding,competition with immobilised ligand,1 µM,77%
Cn1nc(C(F)(F)F)cc1-c1cnc(N2CCc3cc(S(=O)(=O)Nc4c(F)cc(Cl)cc4F)cc(N4CCCC4=O)c32)nc1,ABL1 T315I phosphorylated,cell-free assay,competition with immobilised ligand,1 µM,82%
O=C(Nc1c[nH]nc1C(=O)NC1CCNCC1)c1cc(F)cc(F)c1,"Tyrosine-protein kinase ABL1, phosphorylated (ABL1, Homo sapiens, UniProt P00519, H396P)",binding,competition with immobilised ligand,1 µM,100%
